Experimental findings from ChEMBL document CHEMBL3526041, “Absorption, metabolism and excretion of [(14)C]mirabegron (YM178), a potent and selective β(3)-adrenoceptor agonist, after oral administration to healthy male volunteers” (Drug Metab Dispos, 2012) are described below.

Type in all cases: ADME, organism-based
Holding throughout (parameters): dosed compound name [14C]Mirabegron
Holding throughout (conditions): in vivo

The test system of series [1] is Plasma. As to the kind of experiment: Drug recovery in healthy human plasma treated with [14C]mirabegron at 160 mg, po as single dose measured at 2 hrs. The method, boiled down:
(§1)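 Plasma taken at 2, 4, 8 and 12 h from the four subjects was pooled at each time point, with dichlorvos added. Pools underwent solid-phase extraction, then HPLC with fractions counted by low-level liquid scintillation. Each peak is expressed as % of the radioactivity injected onto HPLC.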

Series [2] relates to Plasma. As to the kind of experiment: Drug recovery in healthy human plasma treated with [14C]mirabegron at 160 mg, po as single dose measured at 8 hrs. The method, boiled down: as §1
Series [3] is described as follows: Drug recovery in healthy human urine treated with [14C]mirabegron at 160 mg, po as single dose measured up to 48 hrs. The gist of the method: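 Urine was collected at 0–6, 6–12, 12–24 and 24–48 h after a single oral 160 mg [14C]mirabegron dose in four men, with dichlorvos added. Samples underwent solid-phase extraction and radio-HPLC (C18, 40°C), with eluate fractions counted by scintillation. Each peak, as a percentage of eluted radioactivity, was converted to % of dose without recovery correction; mean ± S.D.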

For series [4], the system named is Plasma. As to the kind of experiment: Drug recovery in healthy human plasma treated with [14C]mirabegron at 160 mg, po as single dose measured at 4 hrs. The method, boiled down: as §1
Series [5] has as its system Plasma. As to the kind of experiment: Drug recovery in healthy human plasma treated with [14C]mirabegron at 160 mg, po as single dose measured at 12 hrs. The method, boiled down:
as §1

For `CC(=O)Nc1ccc(CCNC[C@H](O)c2ccccc2)cc1.Cl`, the Compound recovery in series [1] is 3.7%; in series [2], 9.4%; in series [3] it was 2.9%; in series [4], 4.9%; in series [5], 13%.
The corresponding values for `Nc1nc(CC(=O)Nc2ccc(CCN(C[C@H](O)c3ccccc3)O[C@@H]3O[C@H](C(=O)O)[C@@H](O)[C@H](O)[C@H]3O)cc2)cs1` are 6.9%, 3.5%, 0.6%, 5.9% and “Below limit of detection”.
`Cl.Nc1ccc(CCNC[C@H](O)c2ccccc2)cc1`: the Compound recovery in series [1] came out at 3.3%; in series [2], 6.2%; in series [3] it was 1.7%; in series [4] it was 4.3%; in series [5], 7.6%.
On the same counts, the results for `Nc1ccc(CCNCC(O)c2ccccc2)cc1O[C@@H]1O[C@H](C(=O)O)[C@@H](O)[C@H](O)[C@H]1O` (stereo not given in full) are “Below limit of detection”, “Below limit of detection”, 2%, “Below limit of detection” and “Below limit of detection”.
